Source: ChEMBL document CHEMBL3421565, “β-D-2'-C-Methyl-2,6-diaminopurine Ribonucleoside Phosphoramidates are Potent and Selective Inhibitors of Hepatitis C Virus (HCV) and Are Bioconverted Intracellularly to Bioactive 2,6-Diaminopurine and Guanosine 5'-Triphosphate Forms” (J Med Chem, 2015)
Active and inactive are the calls of the source. The calls are words filed in the database; no cut-off is given here.

Tests used:
[1] = system: Hepatitis C virus; experiment: Antiviral activity against HCV infected in human HuH7 cells assessed as reduction in replicon RNA levels incubated for 5 days by RT-PCR assay; assay type: functional, organism-based, Hepacivirus hominis; settings: Huh-7, 120 h
In short: (§1)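 Huh-7 clone B cells carrying HCV replicon RNA, seeded at 3000 cells/well; compounds added in dose response in triplicate right after seeding. Incubated 5 days at 37 °C, 5% CO₂. Total RNA extracted; replicon RNA and rRNA internal control co-amplified by one-step multiplex real-time RT-PCR. Antiviral effect taken as ΔCt versus no-drug control; cytotoxicity read from rRNA reduction.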

[2] = system: Vero; experiment: Cytotoxicity against African green monkey Vero cells assessed as reduction in cell viability incubated for 5 days by Cell-titer 96 aqueous one solution cell proliferation assay; assay type: cell-based; settings: chlorocebus sabaeus, vero, 120 h
[3] = Toxicity in human PC3 cells assessed as effect on GAPDH levels at 100 uM; assay type: cell-based; settings: pc-3, 100 µM
[4] = Toxicity in human PC3 cells assessed as effect on thymidine uptake at 100 uM; assay type: cell-based; settings: pc-3, 100 µM
[5] = system: HepG2; experiment: Mitochondrial toxicity in human HepG2 cells assessed as effect on mitochondrial cytochrome c oxidase subunit 2 DNA level incubated for 14 days by real-time PCR method; assay type: cell-based; settings: hepg2, 336 h
In short: (§2)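 HepG2 cells in DMEM with 4.5 g/L glucose and 10% heat-inactivated FBS, seeded at 5000 cells/well on collagen; compounds added 1 day later at final 1–50 μM. Medium and compound renewed every 3–4 days for 14 days; duplicates in two independent experiments. COXII mtDNA and nuclear β-actin DNA measured by real-time PCR, normalised to untreated control; IC₅₀ calculated.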

[6] = system: HepG2; experiment: Mitochondrial toxicity in human HepG2 cells assessed as effect on nuclear beta-actin DNA level incubated for 14 days by real-time PCR method; assay type: cell-based; settings: hepg2, 336 h; in short: as §2
[7] = system: HepG2; experiment: Mitochondrial toxicity in human HepG2 cells assessed as induction of lactic acid levels at 1 uM incubated for 14 days; assay type: cell-based; settings: hepg2, 336 h
In short: (§3)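 After 14 days of HepG2 exposure to compound (same culture regimen as the mtDNA assay), lactic acid in culture supernatant quantified with a D-/L-lactic acid kit by absorbance. Results expressed as % lactic acid over % nuclear DNA (β-actin control); mean of triplicates from a single plate.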

[8] = system: HepG2; experiment: Mitochondrial toxicity in human HepG2 cells assessed as induction of lactic acid levels at 10 uM incubated for 14 days; assay type: cell-based; settings: hepg2, 336 h; in short: as §3
[9] = system: HepG2; experiment: Mitochondrial toxicity in human HepG2 cells assessed as induction of lactic acid levels at 50 uM incubated for 14 days; assay type: cell-based; settings: hepg2, 336 h; in short: as §3
[10] = system: Hepatitis C virus; experiment: Antiviral activity against HCV genotype 1a infected in human HuH7 cells assessed as reduction in replicon RNA levels incubated for 5 days by RT-PCR assay; assay type: functional, cell-based, Hepacivirus hominis; settings: subtype 1a, Huh-7, 120 h; in short: as §1
[11] = system: Hepatitis C virus; experiment: Antiviral activity against HCV genotype 1b infected in human HuH7 cells assessed as reduction in replicon RNA levels incubated for 5 days by RT-PCR assay; assay type: functional, cell-based, Hepacivirus hominis; settings: Huh-7, 120 h; in short: as §1
[12] = system: Hepatitis C virus; experiment: Antiviral activity against HCV genotype 2a infected in human HuH7 cells assessed as reduction in replicon RNA levels incubated for 5 days by RT-PCR assay; assay type: functional, cell-based, Hepacivirus hominis; settings: Huh-7, 120 h; in short: as §1
[13] = system: Hepatitis C virus; experiment: Antiviral activity against HCV genotype 2b chimera with HCV genotype 1b Con1 backbone containing HCV genotype 2b NS5B gene infected in human HuH7 cells assessed as reduction in replicon RNA levels incubated for 5 days by RT-PCR assay; assay type: functional, cell-based, Hepacivirus hominis; settings: Huh-7, 120 h; in short: as §1
[14] = system: Hepatitis C virus; experiment: Antiviral activity against HCV genotype 3a chimera with HCV genotype 1b Con1 backbone containing HCV genotype 3a NS5B gene infected in human HuH7 cells assessed as reduction in replicon RNA levels incubated for 5 days by RT-PCR assay; assay type: functional, cell-based, Hepacivirus hominis; settings: Huh-7, 120 h; in short: as §1
[15] = system: Hepatitis C virus; experiment: Antiviral activity against HCV genotype 4a chimera with HCV genotype 1b Con1 backbone containing HCV genotype 4a NS5B gene infected in human HuH7 cells assessed as reduction in replicon RNA levels incubated for 5 days by RT-PCR assay; assay type: functional, cell-based, Hepacivirus hominis; settings: Huh-7, 120 h; in short: as §1
[16] = system: Hepatitis C virus; experiment: Antiviral activity against HCV genotype 5a chimera with HCV genotype 1b Con1 backbone containing HCV genotype 5a NS5B gene infected in human HuH7 cells assessed as reduction in replicon RNA levels incubated for 5 days by RT-PCR assay; assay type: functional, cell-based, Hepacivirus hominis; settings: Huh-7, 120 h; in short: as §1
[17] = system: Hepatitis C virus; experiment: Antiviral activity against HCV genotype 1b containing NS5A Y93H mutant infected in human HuH7 cells assessed as reduction in replicon RNA levels incubated for 5 days by RT-PCR assay; assay type: functional, cell-based, Hepacivirus hominis; settings: Huh-7, 120 h; in short: as §1
[18] = system: Hepatitis C virus; experiment: Antiviral activity against HCV genotype 1b containing NS3 R155K mutant infected in human HuH7 cells assessed as reduction in replicon RNA levels incubated for 5 days by RT-PCR assay; assay type: functional, cell-based, Hepacivirus hominis; settings: Huh-7, 120 h; in short: as §1
[19] = system: Hepatitis C virus; experiment: Antiviral activity against HCV genotype 1b containing NS5B S282T mutant infected in human HuH7 cells assessed as reduction in replicon RNA levels incubated for 5 days by RT-PCR assay; assay type: functional, cell-based, Hepacivirus hominis; settings: Huh-7, 120 h; in short: as §1
[20] = system: Hepatitis C virus; experiment: Antiviral activity against HCV genotype 1b containing NS5B C316Y mutant infected in human HuH7 cells assessed as reduction in replicon RNA levels incubated for 5 days by RT-PCR assay; assay type: functional, cell-based, Hepacivirus hominis; settings: Huh-7, 120 h; in short: as §1
[21] = system: Hepatitis C virus; experiment: Antiviral activity against HCV genotype 1b containing NS5B C445F mutant infected in human HuH7 cells assessed as reduction in replicon RNA levels incubated for 5 days by RT-PCR assay; assay type: functional, cell-based, Hepacivirus hominis; settings: Huh-7, 120 h; in short: as §1
[22] = system: Hepatitis C virus; experiment: Antiviral activity against HCV genotype 1b containing NS5B M414I mutant infected in human HuH7 cells assessed as reduction in replicon RNA levels incubated for 5 days by RT-PCR assay; assay type: functional, cell-based, Hepacivirus hominis; settings: Huh-7, 120 h; in short: as §1
[23] = system: Hepatitis C virus; experiment: Antiviral activity against HCV genotype 1b containing NS5B P495A mutant infected in human HuH7 cells assessed as reduction in replicon RNA levels incubated for 5 days by RT-PCR assay; assay type: functional, cell-based, Hepacivirus hominis; settings: Huh-7, 120 h; in short: as §1
[24] = Drug metabolism in human HuH7 cells assessed as 2'-C-Me-DAPN-TP level per million cells at 50 uM incubated for 4 hrs at 37 degC by LC-MS/MS method; assay type: ADME, cell-based; settings: huh-7, 4 h
In short: (§4)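 Huh-7 cells (after attachment) or freshly plated primary human hepatocytes (after overnight acclimatation), 1 × 10⁶ cells/well, exposed to 50 μM compound for 4 h at 37 °C. Cells washed twice with ice-cold PBS and extracted overnight at −20 °C in 70% methanol containing 20 nM ddATP. Mono-, di- and triphosphates quantified by LC–MS/MS as pmol/10⁶ cells; three replicates.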

[25] = Drug metabolism in human HuH7 cells assessed as 2'-C-Me-DAPN-TP level per million cells at 50 uM incubated for 4 hrs at 37 degC by LC-MS/MS method relative to DAPN; assay type: ADME, cell-based; settings: huh-7, 4 h; in short: as §4
[26] = Drug metabolism in human primary hepatocytes assessed as 2'-C-Me-DAPN-TP level at 50 uM incubated for 4 hrs at 37 degC by LC-MS/MS method; assay type: ADME, cell-based, Hepatocyte; in short: as §4
[27] = (§5) Inhibition of HCV C-terminal His-tagged NS5Bdelta21 enzyme assessed as reduction in NS5B-mediated RNA polymerization using [32P]-GpG primer, RNA template and rNTP nucleotide mix incubated for 120 mins by PAGE method; parameters: species or system Hepacivirus hominis
In short: (§6)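 Purified NS5BΔ21 (C-terminal His tag), 1 μM, at 30 °C with 1 μM 20-mer RNA template and 1 μM ³²P-GpG primer. Buffer was 40 mM Tris pH 7.5, 6 mM NaCl, 2 mM MgCl₂. Started with 10 μM NTP mix, 1 μM competing NTP and triphosphate inhibitor at 0–100 μM. Products run on 20% denaturing PAGE and quantified; IC₅₀ calculated.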

[28] = system: Hepacivirus hominis; experiment: as §5; in short: as §6
[29] = system: Hepacivirus hominis; experiment: Inhibition of HCV C-terminal His-tagged NS5Bdelta21 enzyme assessed as induction of pausing at sites of AMP incorporation during NS5B-mediated RNA polymerization using [32P]-GpG primer, RNA template and rNTP nucleotide mix incubated for 120 mins by PAGE method
In short: as §6, with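 “μM. Stopped at 120 min with EDTA/formamide.” for “μM.”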

[30] = system: Hepatocyte; experiment: (§7) Drug level in human primary hepatocytes treated with 50 uM Ethyl 3-(2-(((R)-(((2R,3R,4R,5R)-5-(2,6-Diamino-9H-purin-9-yl)-3,4-dihydroxy-4-methyltetrahydrofuran-2-yl)methoxy)(((S)-1-ethoxy-1-oxopropan-2-yl)amino)phosphoryl)oxy)phenyl)-propanoate assessed as compound formation incubated for 4 hrs at 37 degC by LC-MS/MS method; assay type: ADME, cell-based
In short: (§8)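 Freshly plated primary human hepatocytes seeded at 1 × 10⁶ per well and acclimated overnight, then given 50 μM compound for 4 h at 37 °C. After two ice-cold PBS washes, extraction ran overnight at −20 °C in 70% methanol with 20 nM ddATP. Dried extracts went to LC–MS/MS for intracellular metabolites, as three replicates from one plate, ±SD.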

[31] = as §7, with “HuH7 cells” for “primary hepatocytes”; assay type: ADME, cell-based; settings: huh-7, 4 h
In short: (§9)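 Huh-7 cells seeded at 1 × 10⁶ per well and exposed to 50 μM compound after attachment, 4 h at 37 °C. Cells washed twice with ice-cold PBS, then extracted overnight at −20 °C in 70% methanol containing 20 nM ddATP. Supernatants were dried and analysed by LC–MS/MS for parent nucleoside and its mono-, di- and triphosphates (pmol/10⁶ cells).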

[32] = system: Hepatocyte; experiment: Drug level in human primary hepatocytes treated with 50 uM beta-D-2,6-diaminopurine nucleoside assessed as compound formation incubated for 4 hrs at 37 degC by LC-MS/MS method; assay type: ADME, cell-based; in short: as §8
[33] = Drug level in human HuH7 cells treated with 50 uM beta-D-2,6-diaminopurine nucleoside assessed as compound formation incubated for 4 hrs at 37 degC by LC-MS/MS method; assay type: ADME, cell-based; settings: huh-7, 4 h; in short: as §9
[34] = (§10) Drug level in human HuH7 cells treated with 50 uM Isopropyl 3-(2-(((S)-(((2R,3S,4R,5R)-5-(2,6-Diamino-9H-purin-9-yl)-3,4-dihydroxy-4-methyltetrahydrofuran-2-yl)methoxy)-(((S)-1-isopropoxy-1-oxopropan-2-yl)amino)phosphoryl)oxy)-phenyl)propanoate 15c(Sp) and Isopropyl 3-(2-(((R)-(((2R,3S,4R,5R)-5-(2,6-Diamino-9H-purin-9-yl)-3,4-dihydroxy-4-methyltetrahydrofuran-2-yl)methoxy)(((S)-1-isopropoxy-1-oxopropan-2-yl)amino)phosphoryl)oxy)phenyl)propanoate assessed as compound formation incubated for 4 hrs at 37 degC by LC-MS/MS method; assay type: ADME, cell-based; settings: huh-7, 4 h; in short: as §9
[35] = system: Hepatocyte; experiment: as §10, with “primary hepatocytes” for “HuH7 cells”; assay type: ADME, cell-based; in short: as §8

## CCOC(=O)CCc1ccccc1O[P@@](=O)(N[C@@H](C)C(=O)OCC)OC[C@H]1O[C@@H](n2cnc3c(N)nc(N)nc32)[C@](C)(O)[C@H]1O
[1]
  EC50: 200 nM
  EC90: 700 nM
[2]
  CC50: > 100 µM
[3]
  Activity: Non-toxic
[4]
  Activity: Non-toxic
[5]
  CC50: > 50 µM
[6]
  CC50: > 50 µM
[7]
  Activity: 150%
[8]
  Activity: 120%
[9]
  Activity: 110%
[10]
  EC50: 350 nM
  EC90: 740 nM
[11]
  EC50: 260 nM
  EC90: 390 nM
[12]
  EC50: 260 nM
  EC90: 700 nM
[13]
  EC50: 290 nM
  EC90: 420 nM
[14]
  EC50: 230 nM
  EC90: 390 nM
[15]
  EC50: 390 nM
  EC90: 890 nM
[16]
  EC50: 320 nM
  EC90: 640 nM
[17]
  EC50: 300 nM
  EC90: 3000 nM
[18]
  EC50: 320 nM
  EC90: 1300 nM
[19]
  EC50: 100 nM
  EC90: 230 nM
[20]
  EC50: 270 nM
  EC90: 770 nM
[21]
  EC50: 120 nM
  EC90: 250 nM
[22]
  EC50: 280 nM
  EC90: 1100 nM
[23]
  EC50: 80 nM
  EC90: 140 nM
[24]
  Drug metabolism: 9.9 pmol
[25]
  fold change (FC): 13
[26]
  fold change (FC): 7

## C[C@@]1(O)[C@H](O)[C@@H](COP(=O)(O)OP(=O)(O)OP(=O)(O)O)O[C@H]1n1cnc2c(N)nc(N)nc21
[27]
  IC50: 3.4 µM
[28]
  inhibition: Dose-dependent effect
[29]
  inhibition: Active
[30]
  Drug metabolism: metabolite_detected
[31]
  Drug metabolism: metabolite_detected
[32]
  Drug metabolism: metabolite_detected
[33]
  Drug metabolism: metabolite_detected
[34]
  Drug metabolism: metabolite_detected
[35]
  Drug metabolism: metabolite_detected
